Results published in ChEMBL document CHEMBL4392838, “Binding pocket-based design, synthesis and biological evaluation of novel selective BRD4-BD1 inhibitors” (Bioorg Med Chem, 2019).
pIC50: −log10 of the molar value. The source made the active and inactive calls. The calls are words filed in the database; no cut-off is given here.

Key:
[1] = molecular target: T1, Bromodomain-containing protein 4 (Homo sapiens, UniProt O60885); assay: Inhibition of biotinylated H4 K5,8,12,16Ac peptide binding to GST-tagged BRD4 bromodomain1 (unknown origin) at 100 uM measured after 60 mins by AlphaScreen assay relative to control
Outline: (§1)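 AlphaScreen proximity assay measuring binding of the tetra-acetylated (K5,8,12,16Ac) biotinylated histone H4 peptide to recombinant BRD4 BD1 or BD2. Buffer was 50 mM HEPES with BSA, at 1% DMSO in the 10X compound dilutions. Compound, bromodomain, peptide and histidine-conjugated acceptor beads were incubated 60 min at room temperature. Streptavidin donor beads were then added for 30 min in the dark, and the endpoint Alpha signal read. Inhibition taken at 100 µM, mean of three independent experiments.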

[2] = Antifibrotic activity against human LX2 cells assessed as reduction in cell growth measured after 48 hrs by MTT assay; format: functional, cell-based; settings: LX-2, 48 h
Outline: (§2)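 Cells grown at 37 °C in 5% CO2. MCF-7, A549 and HT-29 cells were kept in RPMI 1640 with 10% FBS and pen/strep. HepG2, A375, NRK-49F and LX-2 cells were kept in high-glucose DMEM with 10% FBS and pen/strep. HLF-1 cells were kept in DMEM/F-12 (1:1) with 10% FBS. Cells seeded for exponential growth, exposed to a concentration range for 48 h, then MTT added for 4 h at 37 °C. Formazan dissolved in DMSO, absorbance read at 490 nm, IC50 fitted.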

[3] = molecular target: T1, Bromodomain-containing protein 4; assay: Inhibition of biotinylated H4 K5,8,12,16Ac peptide binding to GST-tagged BRD4 bromodomain2 (unknown origin) at 100 uM measured after 60 mins by AlphaScreen assay relative to control; outline: as §1
[4] = molecular target: T1, Bromodomain-containing protein 4; assay: Inhibition of BRD4 in human HLF1 cells assessed as reduction in collagen-1 protein expression measured after 24 hrs by Western blot analysis; format: cell-based
Outline: (§3)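 Cells (2.5 × 10^5 per well; A375 for c-Myc, HLF-1 for collagen I) were treated for 24 h and lysed on ice. Lysate was clarified at 12,000g for 15 min at 4 °C and protein measured by BCA. 20–40 µg was run on SDS-PAGE and blotted to PVDF, then blocked in 5% milk. Primary antibodies (c-Myc or collagen I, β-actin loading control) overnight, secondary antibody 1 h, fluorescent detection.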

[5] = tested on: HepG2; assay: Antiproliferative activity against human HepG2 cells assessed as reduction in cell growth measured after 48 hrs by MTT assay; format: functional, cell-based; settings: HepG2, 48 h; outline: as §2
[6] = tested on: A-375; assay: Induction of apoptosis in human A375 cells at 10 uM measured after 24 hrs by Annexin V-FITC/propidium iodide staining based fluorescence microscopic analysis; format: functional, cell-based
[7] = Antifibrotic activity against human HLF1 cells assessed as reduction in cell growth measured after 48 hrs by MTT assay; format: functional, cell-based; settings: HLF1, 48 h; outline: as §2
[8] = tested on: HT-29; assay: Antiproliferative activity against human HT-29 cells assessed as reduction in cell growth measured after 48 hrs by MTT assay; format: functional, cell-based; settings: HT-29, 48 h; outline: as §2
[9] = Selectivity index, ratio of IC50 for cytotoxicity against human LO2 cells to IC50 for antifibrotic activity against human LX2 cells
[10] = tested on: NRK-49F; assay: Antifibrotic activity against rat NRK-49F cells assessed as reduction in cell growth measured after 48 hrs by MTT assay; format: functional, cell-based; outline: as §2
[11] = tested on: MCF7; assay: Antiproliferative activity against human MCF7 cells assessed as reduction in cell growth measured after 48 hrs by MTT assay; format: functional, cell-based; settings: MCF7, 48 h; outline: as §2
[12] = tested on: L02; assay: Cytotoxicity against human LO2 cells assessed as reduction in cell growth measured after 24 hrs by MTT assay; format: cell-based; settings: L02, 24 h
[13] = tested on: A-375; assay: Antiproliferative activity against human A375 cells assessed as reduction in cell growth measured after 48 hrs by MTT assay; format: functional, cell-based; settings: A-375, 48 h; outline: as §2
[14] = tested on: A549; assay: Antiproliferative activity against human A549 cells assessed as reduction in cell growth measured after 48 hrs by MTT assay; format: functional, cell-based; settings: A549, 48 h; outline: as §2
[15] = molecular target: T1, Bromodomain-containing protein 4; assay: Inhibition of BRD4 in human A375 cells assessed as reduction in c-MYC protein expression measured after 24 hrs by Western blot analysis; format: cell-based; outline: as §3
[16] = molecular target: T1, Bromodomain-containing protein 4; assay: Inhibition of BRD4 in human HLF1 cells assessed as reduction in collagen-1 mRNA expression at 1 uM measured after 24 hrs by RT-PCR analysis; format: cell-based
Outline: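 HLF-1 cells (2.5 × 10^5 per well) were treated for 24 h. Total RNA was extracted, reverse-transcribed to cDNA, and collagen I transcript measured by quantitative RT-PCR.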

[17] = molecular target: T1, Bromodomain-containing protein 4; assay: Inhibition of biotinylated H4 K5,8,12,16Ac peptide binding to GST-tagged BRD4 bromodomain1 (unknown origin) measured after 60 mins by AlphaScreen assay

SMILES	inhibition [1] [%]	pIC50 [2]	inhibition [3] [%]	inhibition [4]	pIC50 [5]	Activity [6]	pIC50 [7]	pIC50 [8]	Ratio IC50 [9]	pIC50 [10]	pIC50 [11]	pIC50 [12]	pIC50 [13]	pIC50 [14]	inhibition [15]	inhibition [16]	pIC50 [17]
CNC(=O)Cn1c(=O)nc(-c2ccccc2)c2c3c(sc21)CCCC3	38.5	< 3.52	3.1	–	–	–	–	–	–	–	–	–	–	–	–	–	–
Cc1noc(C)c1Cn1c(=O)nc(-c2ccc(Cl)c(Cl)c2)c2c3c(sc21)CC(C(C)(C)C)CC3 (configuration not stated)	–	5.04	29.9	Dose-dependent effect	4.84	Active	4.87	4.71	3.6	4.80	4.78	4.48	5.31	4.61	Dose-dependent effect	Active	6.25
CC(C)(C)C1CCc2c(sc3c2c(-c2ccc(Cl)cc2)nc(=O)n3Cc2cnc(Cl)s2)C1 (configuration not stated)	–	< 3.52	–	–	–	–	–	–	–	–	–	–	–	–	–	–	–
COc1ccc(-c2nc(=O)n(Cc3c(C)noc3C)c3sc4c(c23)CCN(C(C)C)C4)cc1	82.9	3.99	66.6	–	–	–	–	–	–	–	–	–	–	–	–	–	–
CC(C)(C)C1CCc2c(sc3c2c(-c2ccccc2)nc(=O)n3Cc2cnc(Cl)s2)C1 (configuration not stated)	–	5.38	28.3	–	5.62	–	5.12	4.26	–	5.22	< 4.00	–	4.83	4.50	–	–	4.64
COc1cc(OC)c2c(=O)[nH]c(-c3cc(C)c(OCCO)c(C)c3)nc2c1 [APABETALONE]	–	4.10	–	–	3.99	inactive	4.28	3.63	–	4.38	< 3.52	< 4.00	3.62	4.27	–	–	–
CCc1c(C)sc2c1c(-c1ccccc1)nc(=O)n2Cc1c(C)noc1C	9.5	< 3.52	17.8	–	–	–	–	–	–	–	–	–	–	–	–	–	–
Cc1noc(C)c1Cn1c(=O)nc(-c2ccccc2)c2c3c(sc21)CC(C(C)(C)C)CC3 (configuration not stated)	–	4.67	41.2	–	4.96	–	4.67	4.70	–	4.64	< 4.00	–	5.10	4.53	–	–	5.09
CC(=O)Cn1c(=O)nc(-c2ccccc2)c2c3c(sc21)CCCC3	23.7	< 3.52	17.2	–	–	–	–	–	–	–	–	–	–	–	–	–	–
O=c1nc(-c2ccc(Cl)cc2)c2c3c(sc2n1Cc1cnc(Cl)s1)CC(c1ccccc1)CC3 (configuration not stated)	44.9	4.01	14.5	–	–	–	–	–	–	–	–	–	–	–	–	–	–
COc1ccc(-c2nc(=O)n(Cc3c(C)noc3C)c3sc4c(c23)CCC(C(C)(C)C)C4)cc1 (configuration not stated)	–	4.89	42.2	–	4.82	–	4.85	4.89	–	4.65	4.98	–	4.85	4.72	–	–	4.94
COC(=O)C1CCc2c(sc3c2c(-c2ccccc2)nc(=O)n3Cc2c(C)noc2C)C1 (configuration not stated)	19	< 3.52	9	–	–	–	–	–	–	–	–	–	–	–	–	–	–
CC(=O)C(C)n1c(=O)nc(-c2ccccc2)c2c3c(sc21)CCCC3 (configuration not stated)	30	< 3.52	13.6	–	–	–	–	–	–	–	–	–	–	–	–	–	–
CC(C)(C)C1CCc2c(sc3c2c(-c2ccccc2)nc(=O)n3Cc2ncccn2)C1 (configuration not stated)	70.4	3.82	66.6	–	–	–	–	–	–	–	–	–	–	–	–	–	–
Cc1noc(C)c1Cn1c(=O)nc(-c2ccc(Cl)cc2)c2c3c(sc21)CC(C(C)(C)C)CC3 (configuration not stated)	–	4.98	23.4	–	4.58	–	4.72	4.47	–	4.58	4.11	–	4.87	4.18	–	–	5.62
Cc1sc2c(c1C)C(c1ccc(Cl)cc1)=N[C@@H](CC(=O)OC(C)(C)C)c1nnc(C)n1-2	–	4.54	–	–	4.95	Active	4.69	4.71	–	4.68	4.42	4.27	5.12	4.88	–	–	–
Cc1noc(C)c1Cn1c(=O)nc(-c2ccc(F)cc2)c2c3c(sc21)CC(C(C)(C)C)CC3 (configuration not stated)	–	4.76	33.2	–	4.20	–	4.84	4.97	–	4.63	4.48	–	4.85	4.30	–	–	5.44
COC(=O)c1ccc(-c2nc(=O)n(Cc3c(C)noc3C)c3sc4c(c23)CCC(C(C)(C)C)C4)cc1 (configuration not stated)	–	4.71	49.7	–	4.89	–	5.18	4.75	–	5.09	4.41	–	5.06	4.71	–	–	5.82
Cc1noc(C)c1Cn1c(=O)nc(-c2ccccc2)c2c3c(sc21)CC(C)(C)CC3	86.6	< 3.52	44.9	–	–	–	–	–	–	–	–	–	–	–	–	–	–
Cc1noc(C)c1Cn1c(=O)nc(-c2ccccc2)c2c3c(sc21)CCC3	23	< 3.52	19.8	–	–	–	–	–	–	–	–	–	–	–	–	–	–
Cc1noc(C)c1COc1nc(-c2ccc(Cl)c(Cl)c2)c2c3c(sc2n1)CC(C(C)(C)C)CC3 (configuration not stated)	32.6	< 3.52	9.3	–	–	–	–	–	–	–	–	–	–	–	–	–	–
Cn1c(=O)nc(-c2ccccc2)c2c3c(sc21)CCCC3	42.6	< 3.52	66.2	–	–	–	–	–	–	–	–	–	–	–	–	–	–
Cc1noc(C)c1Cn1c(=O)nc(-c2ccc(Cl)cc2)c2c3c(sc21)CC(c1ccccc1)CC3 (configuration not stated)	–	4.54	15.1	–	–	–	–	–	–	–	–	–	–	–	–	–	5.22
Cc1noc(C)c1Cn1c(=O)nc(-c2cccc(Cl)c2)c2c3c(sc21)CC(C(C)(C)C)CC3 (configuration not stated)	–	4.82	52.3	–	5.44	–	4.89	4.71	–	5.07	4.59	–	4.80	4.72	–	–	5.51
Cc1noc(C)c1Cn1c(=O)nc(-c2ccccc2Cl)c2c3c(sc21)CC(C(C)(C)C)CC3 (configuration not stated)	–	4.95	39.5	–	4.52	–	4.92	4.72	–	4.76	4.16	–	4.95	4.78	–	–	5.80
COc1ccc(-c2nc(=O)n(Cc3cnc(Cl)s3)c3sc4c(c23)CCC(C(C)(C)C)C4)cc1 (configuration not stated)	–	4.91	57.2	–	4.84	–	4.84	4.01	–	4.95	< 4.00	–	5.19	4.02	–	–	4.73
Cc1noc(C)c1Cn1c(=O)nc(-c2ccccc2)c2c3c(sc21)CCCCC3	84.4	3.85	81.2	–	–	–	–	–	–	–	–	–	–	–	–	–	–
Cc1noc(C)c1Cn1c(=O)nc(-c2ccccc2)c2c3c(sc21)CCCC3	46.4	3.94	26.2	–	–	–	–	–	–	–	–	–	–	–	–	–	–
